SKN-1 block – suppressors of acrylamide-induced Pgst-4::GFP reporter in worms, primary screen, SKN-1 inhibitor project, whole organism, uHTS, GFP/RFP fluorescence ratio, strain VP596. C. elegans VP596 Pgst-4::GFP/RFP ratio, 24 h. inhibition, % at 21.8 µM. actives 0.49% (n = 360,000);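 active = interference check ratio from 0.5 to 1.5 plus GFP to RFP signal ratio inhibition reaching or exceeding a fixed threshold, cut at about 30% in these data, passing the limit was not always enough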
MT1-MMP act inh – blockers of MT1-MMP proenzyme processing, primary screen, HT1080 RFP-PRO-GFP cells, GFP/RFP fluorescence; GFP/RFP ratio fluorescence, overnight; percent of plate control window, DMSO zero; GFP/RFP ratio change, % at 20 µM; Matrix metalloproteinase-14 (Homo sapiens), P50281; AID 651647, 2012; actives 0.061% (n = 360,000);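 active = GFP/RFP ratio change of at least 30% with cell ATP level not reduced by more than half and red fluorescence within 50% of control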
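Read-out: GFP/RFP fluorescence ratio; Test system: RFP-PRO-GFP reporter HT1080 cells; Compound dosing: single-point 20 µM compound, 1% DMSO; Times: overnight compound exposure at 37 °C.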
SUMO1 PPI mod – modulators of SUMO1 protein-protein interactions, primary screen, biochemical, uHTS; inhibition, % at 20 µM; Small ubiquitin-related modifier 1 (Homo sapiens), P63165; actives 0.33% (n = 360,000); SUMO1 binding to a labelled peptide, TR-FRET, 1 h; AID 602429, 2012; in the data active = inhibition above about 37%
Rpn11 block – Rpn11 (PSMD14) deubiquitinase inhibitors, primary screen, biochemical, fluorescence polarization, uHTS; human 26S proteasome, Ub4-pepOG fluorescence polarization; 20S core pre-blocked with epoxomicin; actives 0.59% (n = 360,000); inhibition, % at 20 µM; 26S proteasome non-ATPase regulatory subunit 14 (Homo sapiens), O00487;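 active = inhibition at 20 µM, scaled to each plate's controls, above about 33%, limit read from the data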
Target sequence (O00487 whole entry, looked up): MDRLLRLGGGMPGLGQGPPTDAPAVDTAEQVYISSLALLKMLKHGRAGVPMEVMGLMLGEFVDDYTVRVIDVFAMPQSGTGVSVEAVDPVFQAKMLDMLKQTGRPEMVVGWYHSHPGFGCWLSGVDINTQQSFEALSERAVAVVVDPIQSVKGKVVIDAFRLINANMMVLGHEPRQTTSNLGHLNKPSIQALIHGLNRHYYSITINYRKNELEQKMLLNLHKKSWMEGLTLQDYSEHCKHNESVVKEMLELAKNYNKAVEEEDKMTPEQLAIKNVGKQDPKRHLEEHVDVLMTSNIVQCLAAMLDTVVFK
CSN inh – inhibitors of CSN-mediated cullin deneddylation, primary screen, biochemical, fluorescence polarization, uHTS; COP9 signalosome complex subunit 5 (Homo sapiens), Q92905; Purified CSN, SCF-Nedd8-OG deneddylation; inhibition, % at 12.5 µM; actives 0.38% (n = 360,000); AID 651999, 2013;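 active = pattern-corrected inhibition above about 35%, with an unprinted fluorescence ratio check between 0.5 and 1.5, limit read from the data, passing the limit was not always enough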;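 also: 0% = enzyme with substrate and 100% = substrate without enzyme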
Target sequence (Q92905 whole entry, looked up, one chain of several): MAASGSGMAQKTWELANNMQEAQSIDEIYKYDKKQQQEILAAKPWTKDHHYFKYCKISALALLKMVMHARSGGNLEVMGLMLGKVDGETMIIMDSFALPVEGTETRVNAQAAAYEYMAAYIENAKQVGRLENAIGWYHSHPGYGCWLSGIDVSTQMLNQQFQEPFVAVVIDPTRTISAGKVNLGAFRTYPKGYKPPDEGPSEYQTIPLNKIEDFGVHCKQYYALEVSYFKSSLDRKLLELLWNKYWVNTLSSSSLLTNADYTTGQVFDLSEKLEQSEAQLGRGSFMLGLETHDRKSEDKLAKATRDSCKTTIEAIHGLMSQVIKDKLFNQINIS
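Schedule: reaction 90 min, room temperature / Assay system: HEK293T-derived human Csn5 enzyme / Input: Csn5 at 0.24 nM final / Measure: inhibition of Csn5 cleavage, % / Control set: substrate-only high control, full reaction low control / Technique: fluorescence polarization of the substrate / Buffer or medium: Tris/NaCl/DTT buffer, pH 7.5 / Reagent: SCFSkp2-Nedd8OG substrate at 10 nM final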
DNMT1 inh – human DNMT1 methyltransferase inhibitors, primary screen, biochemical, molecular beacon, fluorescence, HinP1I cleavage, uHTS; DNA (cytosine-5)-methyltransferase 1 (Homo sapiens), P26358; inhibition (reported as % activation of signal), % at 10 µM; actives 0.83% (n = 360,000); AID 588458, 2011
DNMT1 interf DR – spectral interference with molecular beacon fluorescence, dose response, artefact control for DNMT1 inhibitor project, biochemical, fluorescent molecular beacon; shares compounds with DNMT1 inh; spectral interference counter-screen; IC50, µM; 200 tested, under 10 active; call rule not given here
DNMT1 confirm – DNMT1 methyltransferase inhibitor retest, confirmation, biochemical, molecular beacon, fluorescence, single concentration; shares compounds with DNMT1 inh; DNMT1 molecular beacon HinP1I cleavage; inhibition, % at 10 µM; actives 8% (n = 2,300);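 active = average inhibition of at least 30% in the single-concentration confirmation test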
DNMT1 interf – counter-screen for DNMT1 inhibitors: spectral interference | DNMT1 molecular beacon spectral interference counterscreen, fluorescence 485/520 | activation (fluorescence interference), % at 10 µM | actives 1% (n = 2,300) | AID 602387 | shares compounds with DNMT1 inh;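 active = activation of at least 30% at 10 µM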;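 also: DNMT1 catalytic domain with a HinP1I cleavage step and a FAM/dabcyl DNA beacon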
Rpn11 inh conf – Rpn11 (PSMD14) deubiquitinase inhibitors, confirmation, biochemical, fluorescence polarization, single concentration; shares compounds with Rpn11 block; purified human 26S proteasome, Ub4-pepOG fluorescence polarization; proteasome pretreated with epoxomicin; inhibition, % at 20 µM; actives 29% (n = 1,900); AID 602318, 2012; in the data active = inhibition above about 40%
MMP-2 counter-1 – MMP-2 enzyme inhibition, confirmation, counter-screen for RPN11 inhibitor project, biochemical, fluorescence, single concentration | shares compounds with Rpn11 block | recombinant MMP-2, FRET peptide cleavage fluorescence | inhibition, % at 20 µM | actives 4% (n = 1,900) | AID 602330, 2012; in the data active = inhibition above about 40%;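 also: human MMP-2 activated beforehand with APMA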
Thrombin inh – bovine thrombin protease inhibition, confirmation, counter-screen for Rpn11 inhibitor project, biochemical, fluorescence polarization, single concentration; AID 602333, 2012; bovine thrombin cleavage of Ub4-pepOG; actives 13% (n = 1,900); shares compounds with Rpn11 block; inhibition, % at 20 µM;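 active = mean inhibition at least 40% at 20 µM, or signal 3 deviations below plate average, so some actives read negative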;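 also: plate controls were thrombin with DMSO for no effect and buffer wells lacking thrombin for full effect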
CSN deneddyl val – Csn5 deneddylation inhibitors, confirmation, biochemical, fluorescence polarization, single concentration, SCF-Nedd8OG substrate; actives 62% (n = 540); Csn5 deneddylation of SCF-Nedd8OG, 90 min; shares compounds with CSN inh; inhibition, % at 16.6 µM;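 also: 0% = DMSO with enzyme and 100% = no enzyme wells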
MMP-2 counter-2 – MMP-2 protease inhibition counter-screen, confirmation, counter-screen for CSN deneddylation inhibitor project, biochemical, fluorescence, single concentration; shares compounds with CSN inh; recombinant MMP-2, FRET substrate fluorescence, 60 min; inhibition, % at 16.6 µM; actives 33% (n = 540);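 active = corrected plate-normalized z-score of 5 or more, or -5 or less, or inhibition of 15% or more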;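 also: plate controls were DMSO wells with enzyme for no effect and buffer wells lacking MMP-2 for full effect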
Thrombin cntr – counter-screen for CSN deneddylation inhibitors: bovine thrombin inhibition | bovine thrombin cleavage of Ub4-pepOG, fluorescence polarization | inhibition, % at 16.6 µM | AID 720656 | actives 49% (n = 540) | shares compounds with CSN inh;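 active = inhibition at or above a set limit, with a fluorescence interference ratio between 0.5 and a set maximum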
* hit, by the source's call. Shown are actives, neighbours in structure and some others; about 2.3% of the full set was active somewhere. Rule as the data show it, unless noted: active = inhibition above about 50%; inactive = the rest.

How did CC(C)C[C@@H]1COc2cc(N3CCN(C)CC3)ccc2S(=O)(=O)N1 do in these assays?
SKN-1 block: -1.7; MT1-MMP act inh: 2.9; SUMO1 PPI mod: 0.1; CSN inh: -4.0

What do the screens show for `COc1ccc(C(=O)OCC2CN2c2cccc([N+](=O)[O-])c2)cc1` (stereo unspecified)?
SKN-1 block: -0.9; MT1-MMP act inh: 0.6; SUMO1 PPI mod: -14.4; CSN inh: 1.9

Results for COc1cc(OC)c(OC)cc1/C=C1/C(=O)NC(=O)N(Cc2ccccc2)C1=O ?
SKN-1 block: -4.0; MT1-MMP act inh: -4.4; SUMO1 PPI mod: 14.3; Rpn11 block: -0.2; CSN inh: 9.2; DNMT1 inh: 5.4

Results for O=C1NC(=O)N(Cc2ccccc2)C(=O)/C1=C/C=C/c1ccco1 ?
SKN-1 block: 7.8; MT1-MMP act inh: -15.6; SUMO1 PPI mod: 19.1; CSN inh: 120.8*; DNMT1 inh: 89.7*; DNMT1 confirm: 1.9; DNMT1 interf: 0.8; CSN deneddyl val: 70.9*; MMP-2 counter-2: 2.8; Thrombin cntr: 22.2*

Results for CC(C)N1C(=O)/C(=C/C=C/c2ccco2)C(=O)N(Cc2ccco2)C1=O ?
SKN-1 block: 16.5; MT1-MMP act inh: -28.5; SUMO1 PPI mod: 8.1; Rpn11 block: 98.2*; CSN inh: 78.8*; DNMT1 inh: 108.7*; DNMT1 interf DR: >99; DNMT1 confirm: 26.7; DNMT1 interf: -0.3; Rpn11 inh conf: 49.2*; MMP-2 counter-1: 18.6; Thrombin inh: 41.5*; CSN deneddyl val: 25.0; MMP-2 counter-2: 11.9; Thrombin cntr: 27.4*

What do the screens show for `COc1ccc(-c2ccc3c(c2)CNCc2cnnn2-3)cc1`?
SKN-1 block: -5.4; MT1-MMP act inh: 3.4; SUMO1 PPI mod: 8.5; Rpn11 block: 2.7; CSN inh: 1.9; DNMT1 inh: 1.9

Results for CC(C)(C)n1nnnc1C(c1cccs1)N1CCC2(CC1)C(=O)NCN2c1ccccc1 (stereo unspecified) ?
SKN-1 block: -1.0; MT1-MMP act inh: 3.2; SUMO1 PPI mod: 3.1; Rpn11 block: -6.8; CSN inh: -0.9; DNMT1 inh: -1.8

How did CCN(CC)c1ccc(/C=C2/C(=O)NC(=O)N(Cc3ccco3)C2=O)cc1 do in these assays?
SKN-1 block: 41.9; MT1-MMP act inh: -44.3; SUMO1 PPI mod: -3.7; Rpn11 block: 33.3; CSN inh: 63.1*; DNMT1 inh: 68.4*; DNMT1 confirm: 1.5; DNMT1 interf: -1.0; CSN deneddyl val: 56.0*; MMP-2 counter-2: 19.2*; Thrombin cntr: 0.3

Results for COc1ccc(CN2C(=O)NC(=O)/C(=C\c3ccco3)C2=O)cc1 ?
SKN-1 block: 2.6; MT1-MMP act inh: -19.2; SUMO1 PPI mod: 22.5; Rpn11 block: 43.9*; CSN inh: 62.0*; DNMT1 inh: 86.1*; DNMT1 interf DR: >99; DNMT1 confirm: 28.1; DNMT1 interf: -4.8; Rpn11 inh conf: 121.8*; MMP-2 counter-1: 20.5; Thrombin inh: 22.0; MMP-2 counter-2: 19.7*; Thrombin cntr: 15.0*

What do the screens show for `CC(C)n1c(=O)c(C=Nc2ccc(F)cc2)c(O)n(Cc2ccco2)c1=O`?
SKN-1 block: 1.1; MT1-MMP act inh: -2.9; SUMO1 PPI mod: 2.7; Rpn11 block: 8.8; CSN inh: 6.0; DNMT1 inh: -2.8

What do the screens show for `COc1ccc(CN2C(=O)NC(=O)/C(=C\c3cc(OC)c(OC)c(OC)c3)C2=O)cc1`?
SKN-1 block: 0.7; MT1-MMP act inh: -0.5; SUMO1 PPI mod: -0.5; Rpn11 block: -0.7; CSN inh: 4.0; DNMT1 inh: -2.0
